Experimental data: ChEMBL document CHEMBL4152188, “Design, synthesis and biological evaluation of C(4) substituted monobactams as antibacterial agents against multidrug-resistant Gram-negative bacteria” (Eur J Med Chem, 2018)
≈ marks a conversion by molar mass, not a printed value.

Columns and labels:
Assay type in all cases: functional
Pseudomonas aeruginosa [1] = experiment: Antibacterial activity against IMP-4 producing Pseudomonas aeruginosa isolate 209321 after 18 hrs in presence of BPL by CLSI broth microdilution method; conditions: isolate 209321, 18 h
How it was run: (§1)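 CLSI broth microdilution against clinical isolates (ESBL E. coli, KPC-2 MDR K. pneumoniae, IMP-4 MDR P. aeruginosa; five per species). Iron limitation: Mueller-Hinton broth supplemented with 16 mg/liter 2,2'-bipyridyl to complex iron and induce iron uptake systems. Read-out: MIC.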

Pseudomonas aeruginosa [2] = experiment: Selectivity index, ratio of MIC for against IMP-4 producing Pseudomonas aeruginosa isolate 209321 to MIC for against IMP-4 producing Pseudomonas aeruginosa isolate 209321 in presence of BPL
Klebsiella pneumoniae [3] = experiment: Antibacterial activity against KPC-2 producing Klebsiella pneumoniae isolate 209632 after 18 hrs in presence of BPL by CLSI broth microdilution method; conditions: isolate 209632, 18 h; how it was run: as §1
Klebsiella pneumoniae [4] = experiment: Antibacterial activity against KPC-2 producing Klebsiella pneumoniae isolate 212232 after 18 hrs in presence of BPL by CLSI broth microdilution method; conditions: isolate 212232, 18 h; how it was run: as §1
Pseudomonas aeruginosa [5] = experiment: Antibacterial activity against IMP-4 producing Pseudomonas aeruginosa isolate 207272 after 18 hrs in presence of BPL by CLSI broth microdilution method; conditions: isolate 207272, 18 h; how it was run: as §1
Pseudomonas aeruginosa [6] = experiment: Antibacterial activity against IMP-4 producing Pseudomonas aeruginosa isolate 208247 after 18 hrs by CLSI broth microdilution method; conditions: isolate 208247, 18 h
Pseudomonas aeruginosa [7] = experiment: Antibacterial activity against IMP-4 producing Pseudomonas aeruginosa isolate 212886 after 18 hrs in presence of BPL by CLSI broth microdilution method; conditions: isolate 212886, 18 h; how it was run: as §1
Klebsiella pneumoniae [8] = experiment: Antibacterial activity against KPC-2 producing Klebsiella pneumoniae isolate 212232 after 18 hrs by CLSI broth microdilution method; conditions: isolate 212232, 18 h
Escherichia coli [9] = experiment: Selectivity index, ratio of MIC for against Escherichia coli isolate 210737 to MIC for Escherichia coli isolate 210737 in presence of BPL
Klebsiella pneumoniae [10] = experiment: Antibacterial activity against KPC-2 producing Klebsiella pneumoniae isolate 212423 after 18 hrs in presence of BPL by CLSI broth microdilution method; conditions: isolate 212423, 18 h; how it was run: as §1
Pseudomonas aeruginosa [11] = experiment: Selectivity index, ratio of MIC for against IMP-4 producing Pseudomonas aeruginosa isolate 208247 to MIC for against IMP-4 producing Pseudomonas aeruginosa isolate 208247 in presence of BPL
Klebsiella pneumoniae [12] = experiment: Antibacterial activity against KPC-2 producing Klebsiella pneumoniae isolate 212229 after 18 hrs in presence of BPL by CLSI broth microdilution method; conditions: isolate 212229, 18 h; how it was run: as §1
Klebsiella pneumoniae [13] = experiment: Antibacterial activity against KPC-2 producing Klebsiella pneumoniae isolate 209632 after 18 hrs by CLSI broth microdilution method; conditions: isolate 209632, 18 h
Pseudomonas aeruginosa [14] = experiment: Selectivity index, ratio of MIC for against IMP-4 producing Pseudomonas aeruginosa isolate 207272 to MIC for against IMP-4 producing Pseudomonas aeruginosa isolate 207272 in presence of BPL
Escherichia coli [15] = experiment: Antibacterial activity against extended-spectrum beta-lactamase producing Escherichia coli isolate 209285 after 18 hrs by CLSI broth microdilution method; conditions: isolate 209285, 18 h
Escherichia coli [16] = experiment: Antibacterial activity against Escherichia coli isolate 210737 after 18 hrs in presence of BPL by CLSI broth microdilution method; conditions: isolate 210737, 18 h; how it was run: as §1
Pseudomonas aeruginosa [17] = experiment: Selectivity index, ratio of MIC for against IMP-4 producing Pseudomonas aeruginosa isolate 209471 to MIC for against IMP-4 producing Pseudomonas aeruginosa isolate 209471 in presence of BPL
Escherichia coli [18] = experiment: Antibacterial activity against extended-spectrum beta-lactamase producing Escherichia coli isolate 106342 after 18 hrs by CLSI broth microdilution method; conditions: isolate 106342, 18 h
Escherichia coli [19] = experiment: Antibacterial activity against extended-spectrum beta-lactamase producing Escherichia coli isolate 208687 after 18 hrs by CLSI broth microdilution method; conditions: isolate 208687, 18 h
Klebsiella pneumoniae [20] = experiment: Antibacterial activity against KPC-2 producing Klebsiella pneumoniae isolate 209735 after 18 hrs in presence of BPL by CLSI broth microdilution method; conditions: isolate 209735, 18 h; how it was run: as §1
Pseudomonas aeruginosa [21] = experiment: Selectivity index, ratio of MIC for against IMP-4 producing Pseudomonas aeruginosa isolate 212886 to MIC for against IMP-4 producing Pseudomonas aeruginosa isolate 212886 in presence of BPL
Pseudomonas aeruginosa [22] = experiment: Antibacterial activity against IMP-4 producing Pseudomonas aeruginosa isolate 209471 after 18 hrs by CLSI broth microdilution method; conditions: isolate 209471, 18 h
Pseudomonas aeruginosa [23] = experiment: Antibacterial activity against IMP-4 producing Pseudomonas aeruginosa isolate 209471 after 18 hrs in presence of BPL by CLSI broth microdilution method; conditions: isolate 209471, 18 h; how it was run: as §1
Escherichia coli [24] = experiment: Antibacterial activity against extended-spectrum beta-lactamase producing Escherichia coli isolate 212648 after 18 hrs by CLSI broth microdilution method; conditions: isolate 212648, 18 h
Pseudomonas aeruginosa [25] = experiment: Antibacterial activity against IMP-4 producing Pseudomonas aeruginosa isolate 209321 after 18 hrs by CLSI broth microdilution method; conditions: isolate 209321, 18 h
Klebsiella pneumoniae [26] = experiment: Selectivity index, ratio of MIC for against KPC-2 producing Klebsiella pneumoniae isolate 209735 to MIC for against KPC-2 producing Klebsiella pneumoniae isolate 209735 in presence of BPL
Escherichia coli [27] = experiment: Antibacterial activity against extended-spectrum beta-lactamase producing Escherichia coli isolate 209285 after 18 hrs in presence of BPL by CLSI broth microdilution method; conditions: isolate 209285, 18 h; how it was run: as §1
Pseudomonas aeruginosa [28] = experiment: Antibacterial activity against IMP-4 producing Pseudomonas aeruginosa isolate 208247 after 18 hrs in presence of BPL by CLSI broth microdilution method; conditions: isolate 208247, 18 h; how it was run: as §1
Escherichia coli [29] = experiment: Selectivity index, ratio of MIC for against extended-spectrum beta-lactamase producing Escherichia coli isolate 212648 to MIC for extended-spectrum beta-lactamase producing Escherichia coli isolate 212648 in presence of BPL
Escherichia coli [30] = experiment: Antibacterial activity against extended-spectrum beta-lactamase producing Escherichia coli isolate 212648 after 18 hrs in presence of BPL by CLSI broth microdilution method; conditions: isolate 212648, 18 h; how it was run: as §1
Klebsiella pneumoniae [31] = experiment: Selectivity index, ratio of MIC for against KPC-2 producing Klebsiella pneumoniae isolate 212423 to MIC for against KPC-2 producing Klebsiella pneumoniae isolate 212423 in presence of BPL
Klebsiella pneumoniae [32] = experiment: Antibacterial activity against KPC-2 producing Klebsiella pneumoniae isolate 209735 after 18 hrs by CLSI broth microdilution method; conditions: isolate 209735, 18 h
Escherichia coli [33] = experiment: Antibacterial activity against extended-spectrum beta-lactamase producing Escherichia coli isolate 208687 after 18 hrs in presence of BPL by CLSI broth microdilution method; conditions: isolate 208687, 18 h; how it was run: as §1
Escherichia coli [34] = experiment: Selectivity index, ratio of MIC for against extended-spectrum beta-lactamase producing Escherichia coli isolate 208687 to MIC for extended-spectrum beta-lactamase producing Escherichia coli isolate 208687 in presence of BPL
Escherichia coli [35] = experiment: Selectivity index, ratio of MIC for against extended-spectrum beta-lactamase producing Escherichia coli isolate 106342 to MIC for extended-spectrum beta-lactamase producing Escherichia coli isolate 106342 in presence of BPL
Escherichia coli [36] = experiment: Antibacterial activity against extended-spectrum beta-lactamase producing Escherichia coli isolate 106342 after 18 hrs in presence of BPL by CLSI broth microdilution method; conditions: isolate 106342, 18 h; how it was run: as §1
Klebsiella pneumoniae [37] = experiment: Antibacterial activity against KPC-2 producing Klebsiella pneumoniae isolate 212229 after 18 hrs by CLSI broth microdilution method; conditions: isolate 212229, 18 h
Klebsiella pneumoniae [38] = experiment: Selectivity index, ratio of MIC for against KPC-2 producing Klebsiella pneumoniae isolate 212229 to MIC for against KPC-2 producing Klebsiella pneumoniae isolate 212229 in presence of BPL
Escherichia coli [39] = experiment: Selectivity index, ratio of MIC for against extended-spectrum beta-lactamase producing Escherichia coli isolate 209285 to MIC for extended-spectrum beta-lactamase producing Escherichia coli isolate 209285 in presence of BPL
Escherichia coli [40] = experiment: Antibacterial activity against Escherichia coli isolate 210737 after 18 hrs by CLSI broth microdilution method; conditions: isolate 210737, 18 h
Klebsiella pneumoniae [41] = experiment: Selectivity index, ratio of MIC for against KPC-2 producing Klebsiella pneumoniae isolate 212232 to MIC for against KPC-2 producing Klebsiella pneumoniae isolate 212232 in presence of BPL
Klebsiella pneumoniae [42] = experiment: Antibacterial activity against KPC-2 producing Klebsiella pneumoniae isolate 212423 after 18 hrs by CLSI broth microdilution method; conditions: isolate 212423, 18 h
Pseudomonas aeruginosa [43] = experiment: Antibacterial activity against IMP-4 producing Pseudomonas aeruginosa isolate 207272 after 18 hrs by CLSI broth microdilution method; conditions: isolate 207272, 18 h
Pseudomonas aeruginosa [44] = experiment: Antibacterial activity against IMP-4 producing Pseudomonas aeruginosa isolate 212886 after 18 hrs by CLSI broth microdilution method; conditions: isolate 212886, 18 h
Klebsiella pneumoniae [45] = experiment: Selectivity index, ratio of MIC for against KPC-2 producing Klebsiella pneumoniae isolate 209632 to MIC for against KPC-2 producing Klebsiella pneumoniae isolate 209632 in presence of BPL

CC(C)C(O/N=C(\C(=O)N[C@@H]1C(=O)N(S(=O)(=O)O)[C@@H]1COC(=O)CNC(=O)c1cc(=O)c(O)c[nH]1)c1csc(N)n1)c1cc(=O)c(O)cn1O (stereo not given in full)
MIC (Pseudomonas aeruginosa [1]): 32 µg/mL | Selectivity Index (Pseudomonas aeruginosa [2]): 2 | MIC (Klebsiella pneumoniae [3]): > 64 µg/mL | MIC (Klebsiella pneumoniae [4]): 16 µg/mL | MIC (Pseudomonas aeruginosa [5]): 64 µg/mL | MIC (Pseudomonas aeruginosa [6]): 64 µg/mL (≈ 86.4 µM) | MIC (Pseudomonas aeruginosa [7]): > 64 µg/mL | MIC (Klebsiella pneumoniae [8]): > 64 µg/mL | Selectivity Index (Escherichia coli [9]): 2 | MIC (Klebsiella pneumoniae [10]): > 64 µg/mL | Selectivity Index (Pseudomonas aeruginosa [11]): 1 | MIC (Klebsiella pneumoniae [12]): > 64 µg/mL | MIC (Klebsiella pneumoniae [13]): > 64 µg/mL | Selectivity Index (Pseudomonas aeruginosa [14]): 1 | MIC (Escherichia coli [15]): 32 µg/mL (≈ 43.2 µM) | MIC (Escherichia coli [16]): 8 µg/mL | Selectivity Index (Pseudomonas aeruginosa [17]): 1 - 2 | MIC (Escherichia coli [18]): 16 µg/mL (≈ 21.6 µM) | MIC (Escherichia coli [19]): 32 µg/mL (≈ 43.2 µM) | MIC (Klebsiella pneumoniae [20]): > 64 µg/mL | Selectivity Index (Pseudomonas aeruginosa [21]): 1 - 2 | MIC (Pseudomonas aeruginosa [22]): > 64 µg/mL | MIC (Pseudomonas aeruginosa [23]): > 64 µg/mL | MIC (Escherichia coli [24]): 32 µg/mL (≈ 43.2 µM) | MIC (Pseudomonas aeruginosa [25]): 64 µg/mL (≈ 86.4 µM) | Selectivity Index (Klebsiella pneumoniae [26]): 4 | MIC (Escherichia coli [27]): 16 µg/mL | MIC (Pseudomonas aeruginosa [28]): 64 µg/mL | Selectivity Index (Escherichia coli [29]): 2 | MIC (Escherichia coli [30]): 16 µg/mL | Selectivity Index (Klebsiella pneumoniae [31]): 4 | MIC (Klebsiella pneumoniae [32]): > 64 µg/mL | MIC (Escherichia coli [33]): 4 µg/mL | Selectivity Index (Escherichia coli [34]): 8 | Selectivity Index (Escherichia coli [35]): 1 | MIC (Escherichia coli [36]): 16 µg/mL | MIC (Klebsiella pneumoniae [37]): > 64 µg/mL | Selectivity Index (Klebsiella pneumoniae [38]): 4 | Selectivity Index (Escherichia coli [39]): 2 | MIC (Escherichia coli [40]): 16 µg/mL (≈ 21.6 µM) | Selectivity Index (Klebsiella pneumoniae [41]): >4 | MIC (Klebsiella pneumoniae [42]): > 64 µg/mL | MIC (Pseudomonas aeruginosa [43]): 64 µg/mL (≈ 86.4 µM) | MIC (Pseudomonas aeruginosa [44]): > 64 µg/mL | Selectivity Index (Klebsiella pneumoniae [45]): 4
